Assay results as given in publication PMC8095719 (Science translational medicine, 2020).
Like-named read-outs stand apart in the source and are kept apart here. Values belong to the compound of their own block, whether it stands above or below them.

Columns and labels:
β-catenin = experiment: Western blot of β-catenin in SH-SY5Y cultured cells; type: cell-based; settings: 10 μM, 24 hours
Fmr1^−/y mice [1] = experiment: audiogenic seizure; type: in vivo, mouse; settings: for AGS incidence, chronic dosing: 30 mg/kg ip daily for five days
Summary of the method: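 Male Fmr1−/y mice were housed on static racks to avoid auditory desensitisation. Doses were 30 mg/kg ip in 10% DMSO/45% PEG 400/45% saline. Acute: one injection 1–2 h before alarm exposure in a separate room. Chronic: four daily injections plus a fifth 1–2 h before testing. The mGluR5 antagonist comparator was given as three doses every 48 h. Incidence was compared by two-tailed Fisher's exact test.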

[2] = tested on: layer 5 of the visual cortex slices; experiment: evoked and spontaneous spiking in visual cortex slices; type: cell-based, mouse; settings: 10 μM
Summary of the method: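 Visual cortex slices (350 μm) came from P16–P21 male WT and Fmr1−/y mice, cut in ice-cold sucrose solution. Recovery was 30 min at 32°C, then 2.5 h at room temperature in modified aCSF. White matter was stimulated with 0.2 ms pulses every 30 s at 35–80 μA, with extracellular recording in layer 5. Recording ran 30 min in vehicle (60 trials), then 30 min with 10 μM compound from 50 mM DMSO stock. Analysis was two-way repeated-measures ANOVA with Bonferroni post hoc.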

[3] = tested on: mouse hippocampal slices (CA1 fEPSP); experiment: mGluR-dependent LTD; type: cell-based; settings: DHPG 100 μM, 5 min
mouse hippocampal slices = experiment: metabolic labeling of protein synthesis in hippocampal slices; type: cell-based
Summary of the method: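 Hippocampal slices (500 μm) came from male P28–P32 Fmr1−/y and WT littermates and were kept in oxygenated aCSF at 32.5°C. Compound was applied at 10 μM. Slices were labelled with [35S]Met/Cys for 30 min, then proteins were TCA-precipitated and counted by scintillation. Counts per minute per μg protein were normalised to the labelling aCSF and expressed as percent WT. Analysis was two-way ANOVA for genotype × treatment.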

GSK3β [4] = settings: cited from earlier work; for IC50: read-out: biochemical IC50 against GSK3β, reported values
[5] = tested on: T668 of amyloid precursor protein (APP); experiment: Western blot of APP phosphorylation in dorsal hippocampus after in vivo dosing; design: species or system mouse; settings: Fmr1^−/y mice, five days
[6] = tested on: CRMP2 phosphorylation (p-CRMP2); experiment: Western blot of CRMP2 phosphorylation in SH-SY5Y cultured cells; type: cell-based; settings: 10 μM
wild-type mice = experiment: MK-801–induced hyperlocomotion; type: in vivo, mouse; settings: MK-801 0.3 mg/kg
GSK3β [7] = settings: cited from earlier work; for EC50: read-out: cellular EC50 against GSK3β, HEK293 cells
[8] = tested on: mouse hippocampal slices (CA1 fEPSP); experiment: NMDAR-dependent LTD and synaptic transmission in hippocampal slices; type: cell-based; settings: for NMDAR-dependent LTD, acute application: wild-type hippocampal slices, 10 μM, LFS 900 pulses at 3 Hz
Fmr1^−/y mice [9] = settings: 30 mg/kg ip chronic, over 48 hours
[10] = plasma, CSF and brain pharmacokinetics in C57BL/6 mice; type: in vivo, mouse; settings: 30 mg/kg ip; for brain entry after in vivo dosing: confirmed by hippocampal APP phosphorylation and LTD
Summary of the method: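 Male C57BL/6 mice received a single 30 mg/kg ip dose. Blood was taken into K2-EDTA from three mice per time point, and plasma was stored below −70°C. CSF and brain were sampled at 0.08, 0.5, 1, 2, 4, 8 and 24 h. Brains were rinsed in PBS pH 7.4 and homogenised in ice-cold PBS to three times brain weight before analysis.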

GSK3α [11] = settings: read-out: cellular EC50 against GSK3α; HEK293 cells; cited from earlier work
GSK3α [12] = settings: read-out: biochemical IC50 against GSK3α; reported values; cited from earlier work
[13] = tested on: mouse hippocampal slices (CA1 fEPSP); settings: previous studies; cited from earlier work
Fmr1^−/y mice [14] = settings: cited from earlier work
T514 of CRMP2 = experiment: Western blot of CRMP2 phosphorylation in dorsal hippocampus after in vivo dosing; design: species or system mouse; settings: Fmr1^−/y mice, five days dosing
Fmr1^−/y mice [15] = settings: chronic dietary treatment; cited from earlier work
GSK3 = settings: lithium treatment in patients with bipolar disorder; cited from earlier work
[16] = Fmr1^−/y mice, 30 mg/kg ip, 1 hour before stimulus
[17] = Fmr1^−/y visual cortical slices
[18] = wild-type visual cortical slices
[19] = Fmr1^−/y hippocampal slices, 10 μM

Compound: CC1(C)CC(=O)C2=C(C1)N=C1NNC(C3CC3)=C1[C@]2(C)c1ccccc1 [BRD0320, (S)-3-cyclopropyl-4,7,7-trimethyl-4-phenyl-1,2,4,6,7,8-hexahydro-5H-pyrazolo[3,4-b]quinolin-5-one]
effect on β-catenin (β-catenin): increase in β-catenin | AGS incidence, acute dosing (Fmr1^−/y mice [1]; [16]): ameliorates AGS incidence

brain entry after in vivo dosing [10]: successfully entered the brain
Compound: CC[C@]1(c2ccccc2)C2=CNNC2=NC2=C1C(=O)CC(C)(C)C2 [BRD0705, (S)-4-ethyl-7,7-dimethyl-4-phenyl-1,2,4,6,7,8-hexahydro-5H-pyrazolo[3,4-b]quinolin-5-one]
effect on β-catenin (β-catenin): no effect on β-catenin | number of evoked action potentials [2, 17]: significantly reduced the number of action potentials | number of spontaneous action potentials [2, 17]: significantly reduced the number of spontaneous action potentials | number of evoked action potentials [2, 18]: had no effect on WT visual cortical slices | mGluR-dependent LTD ([3]; Fmr1^−/y hippocampal slices): blocked induction of LTD | mGluR-dependent LTD ([3]; wild-type hippocampal slices): blocked induction of LTD | basal protein synthesis (mouse hippocampal slices; [19]): reduced elevated protein synthesis | CDPPB (mGluR5)-stimulated protein synthesis (mouse hippocampal slices; wild-type hippocampal slices, 10 μM, CDPPB 10 μM): blocked the elevation in protein synthesis | basal protein synthesis (mouse hippocampal slices; wild-type mice): no effect on basal protein synthesis | IC50 (GSK3β [4]): […] | APP phosphorylation (T668) in dorsal hippocampus ([5]; 30 mg/kg ip QD): reduced APP phosphorylation | CRMP2 phosphorylation (p-CRMP2) [6]: decrease of CRMP2 phosphorylation | effect of pretreatment on MK-801–induced hyperlocomotion (wild-type mice; 30 mg/kg ip): had no effect on the behavioral response to MK-801 | EC50 (GSK3β [7]): […] | IC50 (GSK3β [7]; read-out: cellular IC50 against GSK3β, HEK cells): […] | NMDAR-dependent LTD, acute application [8]: blocked low-frequency stimulation–induced LTD | synaptic transmission ([8]; wild-type mice): no effect | inhibitory avoidance memory acquisition and extinction (Fmr1^−/y mice [9]): exhibited normal memory acquisition and extinction | AGS incidence, chronic dosing (Fmr1^−/y mice [1]; Fmr1^−/y mice): no apparent loss of efficacy | AGS incidence, acute dosing (Fmr1^−/y mice [1]; [16]): significant reduction in seizure incidence | AGS incidence, acute dosing (Fmr1^−/y mice [1]; wild-type mice, 30 mg/kg ip): had no effect on seizure incidence

time of peak brain concentration after injection [10]: 60 min | brain entry after in vivo dosing [10]: successfully entered the brain
Compound: CC(C)(C)CC1=C2C(=NC3=C(C(=O)CC(C)(C)C3)[C@@]2(C)c2ccccc2)NN1 [BRD3731, (S)-4,7,7-trimethyl-3-neopentyl-4-phenyl-1,2,4,6,7,8-hexahydro-5H-pyrazolo[3,4-b]quinolin-5-one]
EC50 (GSK3α [11]): > 20000 nM | effect on β-catenin (β-catenin): no effect on β-catenin | number of evoked action potentials [2, 17]: did not alter activity | number of spontaneous action potentials [2, 17]: does not reduce spontaneous hyperactivity | number of evoked action potentials [2, 18]: did not alter activity | mGluR-dependent LTD ([3]; Fmr1^−/y hippocampal slices): but not BRD3731, blocked induction of LTD | mGluR-dependent LTD ([3]; wild-type hippocampal slices): but not BRD3731, blocked induction of LTD | basal protein synthesis (mouse hippocampal slices; [19]): had no effect | selectivity for GSK3β (GSK3β [4]; purified enzymes): about 10 fold | IC50 (GSK3β [4]): 15 nM | APP phosphorylation (T668) in dorsal hippocampus ([5]; 30 mg/kg ip QD): reduced APP phosphorylation | CRMP2 phosphorylation (p-CRMP2) [6]: decrease of CRMP2 phosphorylation | EC50 (GSK3β [7]): 3300 nM | NMDAR-dependent LTD ex vivo after chronic dosing in vivo ([8]; 30 mg/kg ip daily for five days, slices 1 hour after last injection): inhibited NMDAR-dependent LTD | NMDAR-dependent LTD, acute application [8]: strongly inhibited LTD | AGS incidence, chronic dosing (Fmr1^−/y mice [1]; Fmr1^−/y mice): has no effect on AGS incidence | AGS incidence, acute dosing (Fmr1^−/y mice [1]; [16]): no significant reduction in seizure activity | AGS incidence, acute dosing (Fmr1^−/y mice [1]; wild-type mice, 30 mg/kg ip): did not affect seizure incidence | IC50 (GSK3α [12]): 215 nM

Compound: N#Cc1cccc(C(=O)Nc2cc(-c3ccccc3)nn2-c2ccccc2)c1 [CDPPB, 3-cyano-N-(1,3-diphenyl-1H-pyrazol-5-yl) benzamide, reference compound]
protein synthesis on mGluR5 stimulation (mouse hippocampal slices; wild-type hippocampal slices, 10 μM, versus vehicle): significantly increased protein synthesis

Compound: Cc1c[nH]c(-c2cnc(NCCNc3ccc(C#N)cn3)nc2-c2ccc(Cl)cc2Cl)n1 [CHIR99021]
NMDAR-dependent LTD [13]: reliably inhibit LTD

Compound: Cc1nc(C#Cc2ccnc(Cl)c2)c(C)n1-c1ccc(OC(F)(F)F)cc1 [CTEP, 2-chloro-4-((2,5-dimethyl-1-(4-(trifluoromethoxy)phenyl)-1H-imidazol-4-yl)ethynyl) pyridine, reference compound]
AGS incidence, acute dosing (Fmr1^−/y mice [1]; Fmr1^−/y mice, 2 mg/kg ip): significantly reduced the incidence of AGS | AGS protection after chronic dosing (Fmr1^−/y mice [1]; Fmr1^−/y mice, three consecutive doses over 5 days, 2 mg/kg ip): protection was completely lost

Compound: Cc1cccc(C#Cc2ccccc2)n1 [MPEP]
suppression of AGS after chronic dosing (tolerance) (Fmr1^−/y mice [14]): greatly reduced after chronic dosing

Compound: Cc1nc(C#Cc2cccnc2)cs1 [MTEP, 3-[(2-methyl-1,3-thiazol-4-yl)ethynyl]-pyridine, reference compound]
effect of pretreatment on MK-801–induced hyperlocomotion (wild-type mice; 10 mg/kg ip): potentiated MK-801–induced hyperlocomotion

Compound: O=C1NC(=O)C(c2ccccc2[N+](=O)[O-])=C1Nc1ccc(O)c(Cl)c1 [SB415286]
NMDAR-dependent LTD [13]: reliably inhibit LTD

Compound: O=C1Cc2c([nH]c3ccc(Br)cc23)-c2ccccc2N1 [kenpaullone]
NMDAR-dependent LTD [13]: reliably inhibit LTD

Compound: [Cl-].[Li+] [lithium, lithium chloride]
NMDAR-dependent LTD [13]: reliably inhibit LTD | phosphorylation of T514 of CRMP2 in hippocampus in vivo (T514 of CRMP2): not changed | APP phosphorylation (T668) in dorsal hippocampus ([5]; 60 mg/kg ip twice daily): reduced APP phosphorylation | rates of cerebral protein synthesis (Fmr1^−/y mice [15]): reduces elevated rates of cerebral protein synthesis | AGS protection (Fmr1^−/y mice [14]): protect Fmr1^−/y mice from AGS | AGS, daily injections over 5 days (Fmr1^−/y mice [14]): effectively reduce AGS | inhibition of total GSK3 protein (GSK3): < 75%
